Compounds with a hit are over-represented: about 4.3% of the library has one in this group of screens.
HTR2A ag – agonists of mouse serotonin 5-HT2A receptor (HTR2A); CHO-K1 mHTR2A beta-arrestin complementation, luminescence; percent of 30 µM serotonin response; P35363; hit rate 0.66% among 360,000; activation, % at 7.6 µM;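 active = activation above a run cutoff, the mean activation of all tested compounds plus 3 SD, cut at about 14% in these data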;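 note: 0% = plate median of compound wells and 100% = 30 µM serotonin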
MC4R barr agon – activates human MC4R beta-arrestin recruitment | P32245 | U2OS MC4R beta-arrestin complementation, luminescence; percent of melanotan II response, DMSO zero | activation, % at 8.9 µM | hit rate 0.98% among 360,000;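 active = activation above a per-plate cutoff, the mean activation of sample wells on that plate plus 3 SD, cut at about 8% in these data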
TAAR1 ag – human TAAR1 agonism; activation, % at 3 µM; hit rate 0.99% among 360,000; Q96RJ0; CHO RD-HGA16 TAAR1, Fluo-8 calcium fluorescence; vehicle wells 0%, saturating PEA agonist 100%;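 active = activation above the mean activation of all test compounds in the run plus 3 SD, cut at about 38% in these data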
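Test system: RD-HGA16 (CHO) cells co-expressing Gα16 and hTAAR1; dosing: one-point dosing at 3 µM (nominal); timing: 17-24 h seeding, 75 min 37 °C dye, 30 min RT; signal: kinetic Fluo-8 calcium fluorescence; read-out basis: % activation relative to PEA EC100 response; controls: DMSO and PEA EC100; replicates: n 1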
TAAR1 antag – human TAAR1 antagonism; inhibition, % at 3 µM; CHO RD-HGA16 TAAR1, Fluo-8 calcium fluorescence, antagonist; hit rate 1.5% among 360,000;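 active = inhibition above a per-plate cutoff, the mean inhibition of test compounds on that plate plus 3 SD, cut at about 49% in these data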;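 note: 0% = DMSO plus EC80 beta-PEA response and 100% = DMSO alone without agonist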
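Test system – hTAAR1-expressing CHO RD-HGA16 cells, Gα16-coupled · Reagent – β-PEA at EC80 concentration, post-compound challenge · Compound dosing – 3 µM, single point · Timing – 140 s kinetic read after compound, 140 s after agonist · Detection – Fluo-8 intracellular calcium dye fluorescence, real-time kinetic reads · Control set – DMSO and EC80 PEA controls · Repeats – n of 1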
MC4R antag cAMP – blocks human MC4R cAMP signaling; P32245; MC4R-expressing cells, MTII-stimulated cAMP, LANCE TR-FRET; inhibition, % at 6.5 µM; hit rate 0.48% among 360,000; AID 540295;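 active = inhibition above its plate's cutoff, the mean of tested wells on that plate plus 3 SD, cut at about 29% in these data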;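 note: 0% = Melanotan II alone and 100% = Melanotan II plus saturating MCL0020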
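Material: U2OS-MC4R stable cell line | Reagent: Melanotan II challenge after compound preincubation | Doses: One concentration, 6.5 µM nominal | Incubation: 30-min compound preincubation, 1-h Melanotan II challenge, 1-h detection, room temperature | Signal: TR-FRET cAMP assay | Replicates: One well per compound, no replicates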
Beta2AR agonist – human beta-2 adrenergic receptor agonism by FAP; P07550; Am2.2-beta2AR cells, FAP receptor internalization, flow cytometry; response, % (no concentration beside the values); hit rate 0.43% among 340,000;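 active = response above a set limit, near 3 SD of response in nonfluorescent compounds, cut at about 42% in these data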
Target sequence (P07550 whole entry, looked up): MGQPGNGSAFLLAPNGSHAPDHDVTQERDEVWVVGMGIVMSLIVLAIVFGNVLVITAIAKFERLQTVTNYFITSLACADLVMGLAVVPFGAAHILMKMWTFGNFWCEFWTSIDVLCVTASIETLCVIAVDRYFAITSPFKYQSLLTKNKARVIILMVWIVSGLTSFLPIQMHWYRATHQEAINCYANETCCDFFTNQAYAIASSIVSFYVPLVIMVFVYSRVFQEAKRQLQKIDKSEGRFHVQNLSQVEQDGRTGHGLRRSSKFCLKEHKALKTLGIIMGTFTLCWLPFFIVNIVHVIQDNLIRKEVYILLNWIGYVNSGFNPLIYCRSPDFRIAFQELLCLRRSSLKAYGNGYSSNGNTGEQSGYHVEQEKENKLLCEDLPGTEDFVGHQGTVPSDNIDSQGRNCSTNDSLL
TAAR1 nonsel count – nonselective antagonism, TAAR1 counter-screen; hit rate 77% among 2,400; AID 651780; shares compounds with TAAR1 antag; counterscreen cell line, calcium fluorescence, antagonist mode; inhibition, % at 3 µM; in the data active = inhibition above about 22%;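 note: CHO-Ga16 host cells stimulated with ATP at an EC80 level; 0% = agonist EC80 plus vehicle and 100% = vehicle without agonist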
TAAR1 ant conf – confirmation of human TAAR1 antagonists; inhibition, % at 3 µM; TAAR1-expressing cells, fluorescence antagonist read-out; hit rate 40% among 2,400; shares compounds with TAAR1 antag; AID 651785; in the data active = inhibition above about 49%;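 note: CHO-Ga16 host cells challenged with agonist PEA near its EC80; 0% = agonist at EC80 plus vehicle and 100% = vehicle with no agonist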
Ga16 ag counter – nonselective Ga16 agonism, counter-screen | shares compounds with TAAR1 antag | activation, % at 3 µM | Ga16-expressing cells, calcium fluorescence, agonist counterscreen | hit rate 18% among 2,400; in the data active = activation above about 12%;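 note: 0% = vehicle wells and 100% = saturating stimulus response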
TAAR1 ag count – TAAR1 agonism, antagonist counter-screen; hTAAR1 cell line, fluorescence activation, agonist mode; activation, % at 3 µM; hit rate 2% among 2,400; shares compounds with TAAR1 antag; in the data active = activation above about 37%;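 note: CHO cells stably expressing TAAR1 with calcium dye readout; 0% = DMSO vehicle and 100% = full agonist response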
* hit, by the source's call; / = not tested or not shown.

SMILES	HTR2A ag	MC4R barr agon	TAAR1 ag	TAAR1 antag	MC4R antag cAMP	Beta2AR agonist	TAAR1 nonsel count	TAAR1 ant conf	Ga16 ag counter	TAAR1 ag count
CC(C)NC(=O)c1cc(-c2cccs2)nc2ccccc12	2	-2	6	35	1	0	/	/	/	/
CCC[C@@H](NS(=O)(=O)c1ccc(C)cc1)C(=O)Oc1ccc2c3c(c(=O)oc2c1)CCC3	10	0	8	90*	8	-7	47*	70*	11	10
Cc1ccc(C(=O)NCC(=O)OCC(=O)/C=C2\N(C)c3ccccc3C2(C)C)cc1C	-5	-3	3	58*	5	-4	29*	41	6	8
CC(C)N=C1SC(CC(=O)Nc2ccccc2)C(=O)N1C(C)C (configuration not stated)	0	4	16	57*	1	-11	35*	47	7	9
COc1ccc(N=c2ssnc2Cl)cc1	-1	0	/	/	16	12	/	/	/	/
O=S1(=O)N[C@@H](Cc2ccccc2)COc2cc(NC3CC3)ccc21	/	/	1	-29	/	/	/	/	/	/
COc1ccc(N2CCN(C3CC(=O)N(Cc4ccccc4)C3=O)CC2)cc1 (configuration not stated)	-1	-2	1	-34	22	0	/	/	/	/
CCC(=O)N1CCc2cc(Br)c(S(=O)(=O)CCC(=O)NCCc3ccccc3)cc21	1	0	6	3	9	-7	/	/	/	/
CCOC(=O)c1ccccc1OCc1cc(/C=N/NC(=O)c2ccncc2)ccc1OC	4	0	13	77*	26	17	36*	54*	10	6
COC(=O)C1=C(C)N(Cc2cccc(C(F)(F)F)c2)C(=NCc2ccc3c(c2)OCO3)NC1c1ccc(Cl)cc1 (configuration not stated)	/	/	29	56*	/	/	37*	41	19*	52*
CC1(C)C(=O)Nc2ccccc2N1C(=O)COC(=O)c1ccc(Cl)c(S(=O)(=O)NCc2ccccc2)c1	-3	-2	20	63*	17	19	35*	60*	7	17
COc1cccc(CN(C)C(=O)c2cc(-c3cccs3)nc3ccccc23)c1	9	0	10	76*	11	9	35*	58*	10	13
COc1cc(NC(=O)C(c2ccccc2)c2ccccc2)c(C(=O)O)cc1OC	-5	0	-1	11	4	6	/	/	/	/
Cc1ccc(OCC(=O)Nc2ccncc2)c(C)c1	4	0	5	-6	5	4	/	/	/	/
CN(Cc1c(C(=O)N/N=C/c2cccc(Cl)c2)nnn1-c1nonc1N)c1ccccc1	-7	1	-2	20	3	5	/	/	/	/
COc1ccc(NC(=O)Cn2nnc(-c3ccccc3NS(=O)(=O)c3ccc(OC)cc3)n2)cc1	2	-2	0	4	-10	2	/	/	/	/
O=C(CN(c1ccc2c(c1)OCCO2)S(=O)(=O)c1ccccc1)NCc1ccc(Cl)cc1	2	-2	14	75*	8	0	26*	62*	9	12
COC(=O)CNC(=O)CNC(=O)c1nn(-c2ccc(OC)c(Cl)c2)c(=O)c2ccccc12	0	-2	9	6	8	-6	/	/	/	/
O=C1Nc2ccc(Br)cc2C1=C1CCCCC1	2	3	13	76*	9	-9	17	36	6	7
COc1ccccc1NC(=O)C1CCN(S(=O)(=O)c2ccc3c(c2)NC(=O)CO3)CC1	4	-2	1	-17	23	-5	/	/	/	/
OC[C@@H]1CN(Cc2ccc(Cl)cc2)C[C@H](n2cnc3c(Nc4ccccc4)ncnc32)O1	-2	2	8	29	8	/	/	/	/	/
C(=N/Nc1nc(-c2ccccc2)cc(-c2ccccc2)n1)/c1cccnc1	-3	-2	11	65*	12	2	31*	53*	4	3
CC(=O)Nc1cccc(-c2nnc(-c3ccc(C)cc3)o2)c1	8	0	7	-11	20	-5	/	/	/	/
COc1cccc(N2CCN(C(=O)c3cccc(S(=O)(=O)N4CCCC4)c3)CC2)c1	-1	1	2	-11	6	/	/	/	/	/
O=C(NCc1ccccc1)[C@H]1CCCN1C(=O)[C@H]1CCCN1C(=O)c1ccc(F)cc1F	/	/	1	-13	/	/	/	/	/	/
SMILES	HTR2A ag	MC4R barr agon	TAAR1 ag	TAAR1 antag	MC4R antag cAMP	Beta2AR agonist	TAAR1 nonsel count	TAAR1 ant conf	Ga16 ag counter	TAAR1 ag count
COc1ccc(S(=O)(=O)Nc2noc3ccccc23)cc1	4	0	-1	-13	3	-7	/	/	/	/
Cc1nc([N+](=O)[O-])c(Br)n1CC(=O)c1ccc(Cl)cc1	-2	-1	6	-20	10	25	/	/	/	/
N#Cc1ccccc1OCC(=O)Nc1nc(-c2ccccn2)cs1	6	-2	4	-10	-5	/	/	/	/	/
C=CCN1C(=O)CSc2ccc(C(=O)NCCC3=CCCCC3)cc21	-1	-2	20	55*	1	-1	38*	50*	14*	11
Cc1cc(SCc2ccc([N+](=O)[O-])cc2)nc(=O)[nH]1	-3	-1	1	-3	4	5	/	/	/	/
c1ccc(SCCOCCN2CCOCC2)cc1	-1	-1	0	-2	0	3	/	/	/	/
Cc1cc(C)nc(NC(=NCCc2c[nH]c3ccccc23)NC(=O)Nc2ccccc2)n1	4	-2	3	64*	11	4	30*	54*	5	5
O=C(CCc1ccccc1)N[C@@H]1c2ccccc2CC[C@@H]1OCc1ccccc1	4	4	9	53*	-1	-3	10	16	-1	-2
CC(OC(=O)c1cc2sccc2n1C)C(=O)NCc1ccco1 (configuration not stated)	-3	0	-4	-8	-10	-1	/	/	/	/
COc1ccc2[nH]c(=O)c(CN(c3ccccc3OC)S(=O)(=O)c3ccccc3)cc2c1	-7	1	10	74*	-2	-1	33*	49*	9	9

Assay outcomes from PubChem.
